# Source: PubChem
# Compounds with a hit are over-represented: about 1.9% of the library has one in this group of screens.
# RanGTP-Imp inh = disruptors of Ran-importin-beta complex formation – biochemical, FRET, CFP-Ran, YFP-importin-beta, homogeneous, primary screen | cell-free CFP-Ran/YFP-importin-beta FRET ratio | inhibition, % (concentration not given with the values) | 300,000 compounds, 1.1% hits;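 active = more than half of the replicate wells show a fall in the fluorescence ratio signal beyond about 16%, limit read from the data, passing the limit was not always enough; inconclusive = exactly half of the replicate wells pass the set limit; inactive = fewer than half of replicates pass the limit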;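 note: 0% = DMSO wells and 100% = Ran loaded with GDP instead of GTP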
# Runt-CBFb FRET = Runt domain-CBFb interaction inhibition. Q01196+Q13951. Cerulean-Runt/Venus-CBFb FRET ratio 530/480, 1 h. inhibition, % at 20 µM. 220,000 compounds, 0.46% hits;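 active = inhibition over about 50% at 20 µM in the single-dose screen, limit read from the data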;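 note: 0% = DMSO wells and 100% = excess unlabeled CBFb competitor control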
# Target sequence (Q01196 whole entry, looked up, the tested form may be a part): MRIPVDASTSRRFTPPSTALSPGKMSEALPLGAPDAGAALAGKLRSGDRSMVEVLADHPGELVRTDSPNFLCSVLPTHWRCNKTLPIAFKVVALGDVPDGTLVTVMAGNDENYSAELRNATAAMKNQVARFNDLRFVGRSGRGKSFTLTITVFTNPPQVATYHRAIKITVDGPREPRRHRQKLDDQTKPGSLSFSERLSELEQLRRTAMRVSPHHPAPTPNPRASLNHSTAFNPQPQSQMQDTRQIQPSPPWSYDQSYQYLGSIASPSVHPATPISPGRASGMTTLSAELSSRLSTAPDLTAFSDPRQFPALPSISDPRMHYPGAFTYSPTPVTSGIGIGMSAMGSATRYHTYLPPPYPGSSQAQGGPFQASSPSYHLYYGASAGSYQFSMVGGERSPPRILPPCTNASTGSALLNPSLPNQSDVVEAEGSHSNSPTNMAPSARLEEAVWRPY
# Target sequence (Q13951 whole entry, looked up, the tested form may be a part): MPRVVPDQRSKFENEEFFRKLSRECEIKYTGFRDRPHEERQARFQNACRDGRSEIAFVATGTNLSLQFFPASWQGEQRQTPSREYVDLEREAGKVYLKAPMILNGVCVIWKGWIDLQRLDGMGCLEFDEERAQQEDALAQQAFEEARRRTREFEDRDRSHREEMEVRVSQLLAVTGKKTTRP
#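 Assay system: Cerulean-Runt domain / Medium: Tris 50 mM pH 7.5, KCl, K2SO4, 0.01% BSA / Timing: protein complex preformed 1 h, compound exposure 1 h, room temperature, dark / Measured by: FRET, excitation 422 nm, emission at 530 and 480 nm / Evaluation: loss of energy transfer signal / Control set: 5 µM unlabeled CBFb as full-inhibition high control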
# Hck Nef HTS = human Hck-Nef kinase inhibition | P08631 | 220,000 compounds, 0.68% hits | AID 463187 | Recombinant Hck-YEEI plus Nef, Z-Lyte FRET kinase assay | inhibition, % at 20 µM;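 active = Hck-Nef kinase inhibition above about 50%, limit read from the data; inactive = inhibition below that limit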;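 note: 0% = DMSO with Hck plus Nef and 100% = Hck alone without Nef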
# Runt-SMMHC FRET = inhibitors of human RUNX1 Runt domain binding to CBFb-SMMHC | inhibition, % at 20 µM | Q01196+Q13951 | AID 1434 | 220,000 compounds, 0.74% hits | Cerulean-Runt/Venus-CBFb-SMMHC FRET ratio 530/480, 1 h;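 active = mean inhibition across duplicate retests at 20 µM reaching about 50%, limit read from the data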;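 note: 0% = DMSO wells and 100% = wells with excess untagged CBFb-SMMHC; inhibitors lower the FRET ratio by blocking Runt binding to CBFb-SMMHC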
# Numbers without * were called inactive; ? = inconclusive; . = not tested or not shown.
SMILES,RanGTP-Imp inh,Runt-CBFb FRET,Hck Nef HTS,Runt-SMMHC FRET
Cc1ccc(S(=O)(=O)N2CC(O)C2)cc1,-4,.,.,.
Cc1cc(C)c2c(N)c(C(=O)C(C)(C)C)sc2n1,1,93*,-5,92*
O=C(NCc1ccccc1)/C(=C\c1ccc(O)cc1)NC(=O)c1ccco1,-3,.,.,.
CCOCCOC(=O)C1=C(C)Nc2ccc(C)cc2S1,23*,2,8,11
COC(=O)c1ccc2c(=O)n(CCCCCC(=O)NCc3ccccc3)c(=O)[nH]c2c1,0,-2,0,-2
COC(=O)C1=CNC=C(C(=O)OC)C1c1ccc(C(=O)OC)cc1,6,28,24,71*
CCOC(=O)/C(=C/C=C1\Sc2ccccc2N1CC)C(C)=O,0,-35,1,-87
Cc1cc(NCCCn2ccnc2)n2c(nc3ccccc32)c1C#N,19*,13,64*,30
CCCCCCc1cc2cc(C(=O)NCc3ccccc3)c(=N)oc2cc1O,146*,40,11,75
COc1cc(C(C(=O)NC2CCCCC2)N(CCN2CCOCC2)C(=O)C2COc3ccccc3O2)cc(OC)c1OC (stereo unspecified),-2,-2,26,-2
Cc1cc(C)c2nc3nc(C)c(C)cc3c(N)c2c1,14,19,7,92*
CSc1nc(SCC(N)=O)c2c3c(sc2n1)CN(C)CC3,3,-2,1,-4
N=c1c(S(=O)(=O)c2ccccc2)cc2c(=O)n3ccccc3nc2n1CC1CCCO1 (stereo unspecified),.,105*,15,61*
Cc1ccc(CNc2nc(N)c([N+](=O)[O-])c(NCc3ccccc3)n2)cc1,-4,-1,1,3
CCOC(=O)c1c(NC(=S)Nc2ccccc2)sc2c1CCN(CC)C2,62*,61*,4,152*
Cc1nn(-c2ccc(N3CCOCC3)nn2)c(C)c1CCC(=O)NCc1ccccc1,4,.,.,.
Cc1ccc(S(=O)(=O)c2nc(S(C)(=O)=O)sc2N2CCC(C)CC2)cc1,3,.,.,.
COc1ccc(-c2c(C#N)c(N)nc3c2CCC3)cc1,-6,45,10,97*
CCSc1nc(N2CCOCC2)c2c(c1C#N)CC(C)(C)N(C)C2,-3,95*,0,91*
Cc1cc(C)n2nc(C(=O)NNC(=O)c3ccccc3)nc2n1,2,1,24,2
O=C1NN(c2ccc(Br)cc2)C(=O)/C1=C\c1ccc(O)cc1O,142*,.,.,.
COC(=O)c1c(NC(=O)c2ccco2)sc2c1CCN(C(C)C)C2,54*,.,.,.
COc1ccc(CN(C)C(=O)c2cccc(C(=O)N(C)Cc3ccc(OC)cc3)c2)cc1,3,.,.,.
CN=C(Nc1cc(C)nn1CCC#N)c1ccc(F)cc1,2,-1,-1,-4
Cc1ccc(S(=O)(=O)N(C(=O)c2ccco2)c2cc3sc(=O)oc3c3ccccc23)cc1,2,11,1,37
SMILES,RanGTP-Imp inh,Runt-CBFb FRET,Hck Nef HTS,Runt-SMMHC FRET
N=c1c(C(=O)NC2CCCCC2)cc2c(=O)n3ccccc3nc2n1Cc1ccc(F)cc1,159*,.,.,.
COc1ccc(C(=O)c2sc3nc(-c4ccc(OC)cc4)ccc3c2N)cc1,23*,-6,0,-3
Cc1nn(-c2ccccc2)c2sc(C(=O)NNC(=O)COc3ccccc3)cc12,1,121*,12,128
COC(=O)c1cccc(/C=N/NC(N)=S)c1O,42*,39,-79,84*
CCOC(=O)c1cc(C(=O)OCC)c2ccccn2c1=O,66*,97*,95*,60*
Cc1cccn2c(=O)c3cc(C(=O)NCC(C)C)sc3nc12,-4,.,.,.
CCSc1nc(N)c2c3c(sc2n1)CN(C)CC3,5,2,-5,18
COC(=O)c1ccc(C(=O)OC)c(NC(=S)N2CCCC(C)C2)c1 (stereo unspecified),54*,17,4,34
O=c1nc2n(Cc3ccccc3)c3ccccc3cc-2c(=O)[nH]1,89*,63*,16,82*
COc1cccc2cc(C(=O)NCC3CCCO3)c(=O)oc12 (stereo unspecified),-3,0,5,-2
CSCC(C)N1CCC(n2nccc2NC(=O)c2ccccc2C)CC1 (stereo unspecified),21*,.,.,.
COc1ccc(S(=O)(=O)N(C(=O)c2ccco2)c2cc3sc(=O)oc3c3ccccc23)cc1,4,9,3,43
COc1cccc(-c2ccc(NC(=O)C3CCCN(Cc4cnn(C)c4C)C3)cc2)c1 (stereo unspecified),-4,.,.,.
CCOC(=O)c1c(C)nn(Cc2cccc(Cl)c2)c1N,2,70*,0,-1
COCCCNc1nc2nonc2nc1N1CCN(Cc2cccc(C)c2)CC1,0,24,3,82*
Cc1ccc(-c2nc(NCCCO)c3ccccc3n2)cc1,8,.,.,.
Fc1cccc(CSc2nc3ncccc3[nH]2)c1,-1,-2,0,3
O=C(OCc1cccc2ccccc12)c1ccc2c(=O)[nH]c(CN3CCOCC3)nc2c1,?,-1,2,-10
CCOC(=O)c1c(NC(=O)c2cc(-c3ccc(O)cc3)on2)sc(C(C)=O)c1C,-2,13,34,1
COc1ccc(C2=NOC(c3nnc(-c4ccccc4)o3)C2)cc1 (stereo unspecified),-2,.,.,.
CC(=O)Nc1ccc(NC(=O)C(C)Sc2n[nH]c(-c3ccc(C)cc3)n2)cc1 (stereo unspecified),1,.,.,.
CC(C)(C)c1cc(/C=N/NC(=O)Cc2nc3ccccc3[nH]2)cc(C(C)(C)C)c1O,39*,13,10,30
COc1ccc(NC(=O)Cc2nn(C)c(=O)c3ccccc23)c2ncccc12,.,-4,.,3
CCN(CC)c1ccc2cc(-c3nc(-c4ccc(OC)cc4)cs3)c(=O)oc2c1,.,20,-10,62*
COc1ccc(C2=C/C(=C\c3cccc(OC(C)=O)c3)C(=O)O2)cc1,43*,-36,1,39
O=c1c(O)c(-c2cccs2)oc2ccccc12,93*,19,-6,79*
Cc1ccc(Nc2nc(-c3c(C)nc4ccccn34)cs2)cc1,?,4,1,-3
O=C(COC(=O)C12CC3CC(CC(C3)C1)C2)NCCc1ccccc1,1,-2,-1,-4
CCn1c(CSc2nc3ccccc3[nH]2)nc2cc(C(=O)O)ccc21,2,16,2,12
